Compound activity as filed in PubChem.
HSF1 activator: HSF-1 activators, primary screen, NIH3T3-HGL cells, MG132 stress, luminescence, single point. NIH3T3-HGL HSF-1 luciferase reporter, 8 h; 100% = twice DMSO control signal. activation, % at 9 µM. actives 1.7% (n = 300,000). AID 504408, 2011;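 active = mean replicate activation of at least 50% with a set share of replicates each reaching 50%; inconclusive = only one of those two conditions met; inactive = mean below 50% and too few replicates reaching it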;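 also: 0% = median of the neutral control wells and 100% = twice that signal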
ALR inh: inhibitors of human ALR sulfhydryl oxidase, primary screen, biochemical, H2O2 detection, HRP-luminol luminescence, single point; purified ALR, DTT oxidation; inhibition, % (test concentration not listed); actives 3.8% (n = 290,000); AID 485317, 2010;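 active = mean replicate inhibition above about 79%, with every replicate also reaching it, limit read from the data; inconclusive = only one of the two criteria met; inactive = mean below limit and not every replicate reaching it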
Target sequence (P55789 whole entry, looked up): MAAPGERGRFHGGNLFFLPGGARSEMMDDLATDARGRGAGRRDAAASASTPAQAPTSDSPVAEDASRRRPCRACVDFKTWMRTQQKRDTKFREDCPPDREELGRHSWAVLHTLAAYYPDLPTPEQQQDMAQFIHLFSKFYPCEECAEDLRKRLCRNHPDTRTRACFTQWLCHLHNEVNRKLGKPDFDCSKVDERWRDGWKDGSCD
core dimer inh: inhibitors of HCV core protein dimerization, primary screen, biochemical, TR-FRET, high-throughput | AID 1899, 2009 | actives 0.33% (n = 300,000) | inhibition, % at 5 µM | TR-FRET GST/Flag-core106 dimerization, 1536-well;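 active = inhibition above the mean of all tested compounds plus 3 SD, set per screening campaign, cut at about 45% in these data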
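assay system = GST-tagged and Flag-tagged HCV core protein residues 1-106 | controls = unlabelled core106 and no-GST-core106 wells | incubation = compound-protein-antibody incubation 4 h at 22.5 °C | probe or stimulus = Eu donor and XL665 acceptor anti-tag antibodies | read-out = % inhibition based on acceptor/donor emission ratio | signal = TR-FRET 671 and 617 nm emission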
PHOSPHO1 inh: PubChem AID 1565 | Phosphoethanolamine/phosphocholine phosphatase (Homo sapiens), Q8TCT1 | recombinant PHOSPHO1, absorbance phosphatase assay | inhibition, % at 13.3 µM | actives 1.1% (n = 290,000); in the data active = inhibition above about 60%
Target sequence (Q8TCT1 whole entry, looked up): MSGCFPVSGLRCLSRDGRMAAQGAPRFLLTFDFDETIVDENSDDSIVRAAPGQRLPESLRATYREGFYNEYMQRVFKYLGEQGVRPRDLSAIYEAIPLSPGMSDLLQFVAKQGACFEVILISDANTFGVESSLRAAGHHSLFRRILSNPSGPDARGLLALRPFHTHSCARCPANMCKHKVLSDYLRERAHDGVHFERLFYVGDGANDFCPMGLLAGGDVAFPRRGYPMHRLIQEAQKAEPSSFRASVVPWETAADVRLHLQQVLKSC
AI-2 QS mod: Vibrio harveyi AI-2 quorum sensing modulators, primary screen, JMH597 strain, luminescence/OD600 ratio. Vibrio harveyi JMH597 AI-2 luminescence/OD600 ratio, 9 h; stronger effect = lower value; strain lacks LuxN and CqsS sensors; 0 = neutral-control median. actives 0.4% (n = 300,000). AID 2094, 2009. activity change, % at 7.5 µM; in the data active = activity change below about -75%, passing the limit was not always enough; inconclusive = no clear call, values can overlap the other calls;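 also: luminescence divided by OD600 gain over 9 h not by final OD600 alone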
HSF1 inhib: HSF1 inhibitors in luciferase reporter cells, primary screen, cell-based, NIH3T3, luminescence | NIH3T3-HGL HSE-luciferase, MG132-induced, luminescence 8 h; stronger effect = lower value | AID 2098, 2009 | activity change, negative = inhibition, % at 7.5 µM (by protocol) | actives 0.77% (n = 300,000);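 active = more than half of replicate wells show activity change below -50%, luminescence cut by over half; inconclusive = some wells, but at most half, below -50%; inactive = no replicate well below -50%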;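 also: luciferase reports HSF-1 transcriptional activity via heat shock element; 0% = median of DMSO wells and -100% = zero luminescence signal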
Starred values were filed as active, the others as inactive; ? = inconclusive; . = no result shown. Shown are actives, neighbours in structure and some others; about 6.8% of the full set was active somewhere.

SMILES | HSF1 activator | ALR inh | core dimer inh | PHOSPHO1 inh | AI-2 QS mod | HSF1 inhib
Cc1cc(C)cc(N(CCC#N)C(=O)COC(=O)Cn2[nH]c(=O)c3ccccc3c2=O)c1 | . | 3 | . | . | . | .
COc1ccccc1NC(=O)CSc1nnc(-c2ccncc2)o1 | -70 | -15 | -1 | -14 | 35 | -63*
CCC(=O)N1CCc2cc(S(=O)(=O)CCC(=O)NCc3cccc(OC)c3)ccc21 | -2 | -8 | 0 | 33 | 21 | 3
Nc1ncc(-c2ccccc2)c(-c2ccc(O)cc2O)n1 | 6 | 98* | -3 | 1 | 3 | -4
COc1ccc(NC2CCCN(C(=O)CSc3ccccc3)C2)cc1OC (stereo not given) | -1 | -16 | -8 | 28 | 45 | 1
CC(C)Oc1cccc(NC(=O)c2cnccc2C(F)(F)F)c1 | 9 | -20 | 5 | -4 | 15 | 5
CCOC(=O)c1ccc(NC(=O)CSc2nccn2C)cc1 | 23 | 99* | -6 | 19 | 49 | 9
COc1cccc(C=Nc2ccc(N3CCOCC3)cc2)c1O | -20 | 99* | 4 | 19 | 12 | -19
Cc1ccc(/C(O)=C2\C(=O)C(=O)N(Cc3cccnc3)C2c2ccccc2[N+](=O)[O-])cc1 (stereo not given) | 36 | 5 | 5 | -7 | -2 | 5
CC(=O)Nc1ccc(-c2nnn(CC(=O)Nc3ccc4c(c3)OCO4)n2)cc1Cl | -67 | 1 | 1 | 10 | 28 | -59*
Cc1ccccc1-c1nnc(-c2ccccc2)o1 | 38 | -1 | 2 | 19 | 9 | 20
O=C(CCC1CCCN(C(=O)Cn2cnnn2)C1)NCc1ccccc1F (stereo not given) | -5 | -3 | 1 | -20 | 6 | 1
CC(=Nc1ccc(C)cc1C)c1sc2ccccc2c1O | 53* | . | 5 | -44 | 13 | 12
COCCn1c(=O)[nH]c2cc(C(=O)N3CCN(c4ccc(OC)cc4)CC3)ccc2c1=O | 12 | 96* | -4 | 44 | . | -3
Cc1c(O)c(CN(C)C)cc2c1oc(=O)c1ccccc12 | -5 | 97* | 1 | 12 | 12 | -1
Cc1nc2cc(NC(=O)NCc3ccc4c(c3)OCO4)ccc2o1 | 6 | -5 | -3 | -26 | 25 | -6
O=C1CC2(CCCC2)Oc2ccc(F)cc21 | 1 | -1 | 1 | . | 11 | -3
O=C(Nc1ccc2ccccc2c1)c1cc(F)c(F)cc1Cl | 59* | -9 | -3 | 30 | 21 | 53
S=c1[nH]cc(-c2ccccc2)n1-c1ccccc1Cl | 57* | 90* | -7 | -20 | -4 | 15
CC(C)c1ccc(N(C(=O)c2ccc3c(c2)OCO3)C2C=CS(=O)(=O)C2)cc1 (stereo not given) | 3 | 32 | 4 | 38 | 28 | -1
COc1cc(/C=C2\SC(=S)N(NC(C)=O)C2=O)ccc1OC(=O)c1ccco1 | -3 | 98* | . | . | . | -3
Cc1cc2sc3ccc(C#CC4(O)CCCCC4)cc3c(=O)c2cc1C | -93 | -1 | 11 | . | 13 | -90*
O=C(CCNC(=O)c1ccccc1Cl)Nc1cccc(S(=O)(=O)N2CCOCC2)c1 | . | -5 | . | . | . | .
CC1=C(C(=O)Nc2ccccc2)C(c2ccncc2)C(C#N)=C(SCC(=O)Nc2ccccc2)N1 (stereo not given) | 7 | -24 | 3 | 71* | 8 | 1
CC(=O)c1sc2nc(CSc3nnnn3-c3ccccc3)[nH]c(=O)c2c1C | 7 | 1 | 74* | -11 | 45 | 10
SMILES | HSF1 activator | ALR inh | core dimer inh | PHOSPHO1 inh | AI-2 QS mod | HSF1 inhib
COc1ccc(Cl)cc1NC(=O)CN(C)C(C)C(=O)NC(=O)NC1CCCCC1 (stereo not given) | -17 | -2 | 3 | . | 29 | -5
O=C(CCl)Nc1cccc(Oc2ccccc2)c1 | 74* | . | 3 | 21 | -6 | 37
Cc1cc(=O)oc2cc(OCC(=O)N3CCC(O)CC3)c(Cl)cc12 | 11 | 0 | -4 | 23 | 16 | -2
COc1ccc(OC)c(C2C(C#N)=C(N)Oc3c2c(C)nn3-c2cccc(Cl)c2)c1 (stereo not given) | -11 | 19 | -4 | 20 | 14 | -7
O=C(CSc1nnc(-c2ccco2)c(-c2ccco2)n1)Nc1ccccc1 | -6 | 99* | 51* | 64* | 2 | 4
O=C(CSc1nc2ccccc2n1CC(=O)NCc1ccccc1)NCc1ccco1 | 24 | -4 | 0 | 69* | 51 | 11
COc1ccccc1N1CCN(CCCn2c(=S)[nH]c3ccccc3c2=O)CC1 | -19 | 97* | 0 | 24 | -7 | -3
COc1ccc(/C=N/NC(=O)c2ccncc2)cc1CN1CCN(c2ccc(F)cc2)CC1 | 4 | 99* | 2 | -13 | 24 | -5
O=[N+]([O-])c1ccc(CNc2ccc(Cl)cc2)s1 | 6 | 81* | -18 | . | 9 | 8
CCCCOc1ccc(N=Cc2ccc[nH]2)cc1 | -73 | . | -4 | 8 | 4 | -68*
CCN1CCN(C(=O)CN(CC)S(=O)(=O)c2ccc3ccccc3c2)CC1 | 1 | . | 5 | . | 21 | -1
Oc1c(Br)cc(Br)c(/C=N/n2c(-c3ccccc3)n[nH]c2=S)c1Br | 20 | 85* | 16 | -107 | 43 | -4
NC(=O)c1ccsc1N | -10 | 98* | -3 | 31 | 13 | -2
CCN(Cc1ccccc1)C(=O)c1ccc2c(=O)n3c(nc2c1)CCC3 | -9 | . | 2 | . | 12 | -1
NC(=O)C1CCN(C(=O)CSc2nc3c(c(-c4ccccc4)n2)CCCC3)CC1 | -14 | -3 | -2 | 0 | 35 | -6
O=C(O)c1cc(NN=C2CCN(Cc3ccccc3)CC2)ccc1Cl | -3 | -7 | 4 | -18 | 32 | -5
COC(=O)c1ccc(C(=O)OC)c(NC(=O)C(C)(C)C)c1 | 67* | 37 | 6 | 53 | 13 | 21
O=C(CSc1nnc(-c2ccco2)n1Cc1ccccc1)OC1CCCCC1 | 79* | 35 | 14 | 38 | 25 | 47
Cc1cc(C(F)(F)F)nc(SCCN2CCCCC2)c1C#N | -4 | . | -5 | 56 | 5 | -7
O=C(CCO)c1ccc(O)cc1 | 0 | -17 | -8 | 44 | 35 | -3
Cc1cccc(NC(=O)COc2coc(CN3CCN(c4ccccc4)CC3)cc2=O)c1 | -8 | 12 | 5 | . | 2 | -4
O=C(NCC1CCCO1)c1nn2c(C(F)(F)F)cc(-c3ccco3)nc2c1Cl (stereo not given) | -9 | . | 9 | 15 | 6 | -2
